Source: ChEMBL document CHEMBL1124216, “A novel class of potential central nervous system agents. 3-Phenyl-2-(1-piperazinyl)-5H-1-benzazepines” (1988)

Legend:
Type in all cases: functional
Mus musculus [1] = assay: Antimaximal electroshock seizure (MES) activity in mice after peroral administration of 10 mg/kg of compound; 0/5; settings: route oral
Mus musculus [2] = assay: Antimaximal electroshock seizure (MES) activity in mice after peroral administration of 100 mg/kg of compound; 5/5; settings: route oral
Mus musculus [3] = assay: Antiexploratory activity (EXPL) of mice determined by an antimex activity meter,100 mg/kg of dose was administered perorally; No inhibition
Mus musculus [4] = assay: Antitremorine activity(TRM) of mice after peroral administration of 100 mg/kg of compound; Moderate inhibition (51-71%); settings: route oral
Mus musculus [5] = assay: Antireserpine activity (RES) of mice after peroral administration of 100 mg/kg of compound; No inhibition; settings: route oral
Mus musculus [6] = assay: Antireserpine activity (RES) of mice after peroral administration of 50 mg/kg of compound; Slight inhibition (31-50%); settings: route oral
Mus musculus [7] = assay: Antiexploratory activity (EXPL) of mice determined by an antimex activity meter, 50 mg/kg of dose was administered perorally; Slight inhibition (31-50%); settings: route oral
Mus musculus [8] = assay: Antimaximal electroshock seizure (MES) activity in mice after peroral administration of 100 mg/kg of compound; 0/5; settings: route oral
Mus musculus [9] = assay: Antitremorine activity(TRM) of mice after peroral administration of 100 mg/kg of compound; Slight inhibition (31-50%); settings: route oral
Mus musculus [10] = assay: Antiexploratory activity (EXPL) of mice determined by an antimex activity meter, 50 mg/kg of dose was administered perorally; No inhibition; settings: route oral
Mus musculus [11] = assay: Antireserpine activity (RES) of mice after peroral administration of 50 mg/kg of compound; No inhibition; settings: route oral
Mus musculus [12] = assay: Antitremorine activity(TRM) of mice after peroral administration of 50 mg/kg of compound; No inhibition; settings: route oral
Mus musculus [13] = assay: Antiexploratory activity (EXPL) of mice determined by an antimex activity meter, 100 mg/kg of dose was administered perorally; No inhibition; settings: route oral
Mus musculus [14] = assay: Antitremorine activity(TRM) of mice after peroral administration of 100 mg/kg of compound; settings: route oral
Canis familiaris = assay: Inhibition of apomorphine induced emesis in dogs at 1 mg/kg of dose.; settings: Canis lupus familiaris
In short: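 Beagle dogs (10-15 kg), groups of three, given compound po in a gelatin capsule; 2 h later apomorphine hydrochloride 0.3 mg/kg sc. Vomiting counted for 1 h; mean inhibition as percent of control. ED50 is the dose giving 50% inhibition of emesis, by Litchfield-Wilcoxon.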

Mus musculus [15] = assay: 3,4 -Dihydroxy phenylacetic acid (DOPAC) levels in mouse brain at 10 mg/kg dose.
In short: (§1)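 Male Std-ddY mice, 20-25 g, dosed orally with compound in 0.5% aqueous tragacanth. DOPAC was measured fluorometrically after purification by column chromatography on Sephadex G-10 and QAE-Sephadex. Brains from five mice per compound were pooled for each determination.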

Mus musculus [16] = assay: 3,4 -Dihydroxy phenylacetic acid (DOPAC) levels in mouse brain at 50 mg/kg dose.; in short: as §1
Mus musculus [17] = assay: The homovanillic acid (HVA) levels in mouse brain at 10 mg/kg of dose.
In short: (§2)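 Mice dosed orally in 0.5% aqueous tragacanth; brains of five mice per compound pooled. Homovanillic acid measured in brain extracts and reported as brain level.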

Mus musculus [18] = assay: The homovanillic acid (HVA) levels in mouse brain at 50 mg/kg of dose.; in short: as §2
Mus musculus [19] = assay: Exploratory activity of mice determined by an antimex activity meter, 10 mg/kg of dose was administered perorally; settings: route oral
Mus musculus [20] = assay: Exploratory activity of mice determined by an antimex activity meter, 50 mg/kg of dose was administered perorally; settings: Mus musculus, po
In short: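 Male Std-ddY mice (20-25 g), five per dose; compound in 0.5% aqueous tragacanth given orally. Two hours later each mouse placed in an Animex activity meter cage and locomotor activity counted for 3 min. Mean suppression expressed as percent inhibition of control; ED50 by Litchfield-Wilcoxon.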

Mus musculus [21] = assay: Antiexploratory activity (EXPL) of mice determined by an antimex activity meter, 50 mg/kg of dose was administered perorally; Moderate inhibition (51-71%); settings: route oral
Mus musculus [22] = assay: Antiexploratory activity (EXPL) of mice determined by an antimex activity meter, 10 mg/kg of dose was administered perorally; No inhibition; settings: route oral

`CCc1ccc2c(c1)CC=C(c1ccccc1)C(N1CCN(C(C)C)CC1)=N2.O=C(O)/C=C/C(=O)O` gave an Activity (Mus musculus [1]) of 0, an Activity (Mus musculus [2]) of 5 and an Inhibition (Mus musculus [3]) of less than 30%. The inhibition in vivo at 100 mg/kg (Mus musculus [4]) was 51% and the inhibition in vivo at 100 mg/kg (Mus musculus [5]) was less than 30%.

For `Fc1ccc(C2=CCc3ccccc3N=C2N2CCNCC2)cc1`, the inhibition in vivo at 50 mg/kg (Mus musculus [6]) was 31% and the inhibition in vivo at 50 mg/kg (Mus musculus [7]) was 31%.

Work on `CCCN1CCN(C2=Nc3ccc(CC)cc3CC=C2c2ccccc2)CC1.O=C(O)/C=C/C(=O)O` yielded an Activity (Mus musculus [8]) of 0, an Inhibition (Mus musculus [3]) of less than 30% and an inhibition in vivo at 100 mg/kg (Mus musculus [9]) of 31%. The inhibition in vivo at 100 mg/kg (Mus musculus [5]) was less than 30%.

`COc1ccc(C2=CCc3ccccc3N=C2N2CCN(C)CC2)cc1` gave an inhibition in vivo at 50 mg/kg (Mus musculus [6]) of 31% and an inhibition in vivo at 50 mg/kg (Mus musculus [10]) of less than 30%.

Work on `O=C(CCCN1CCN(C2=Nc3ccccc3CC=C2c2ccc(Cl)cc2)CC1)c1ccc(F)cc1` yielded an inhibition in vivo at 50 mg/kg (Mus musculus [11]) of less than 30% and an inhibition in vivo at 50 mg/kg (Mus musculus [7]) of 31%.

`O=C(c1ccc(F)cc1)C1CCN(C2=Nc3ccccc3CC=C2c2ccc(Cl)cc2)CC1` gave an Activity (Mus musculus [8]) of 0, an inhibition in vivo at 50 mg/kg (Mus musculus [10]) of less than 30% and an inhibition in vivo at 50 mg/kg (Mus musculus [12]) of less than 30%. For the same compound, the inhibition in vivo at 100 mg/kg (Mus musculus [5]) was less than 30%.

Compound `C#CCN1CCN(C2=Nc3ccc(Br)cc3CC=C2c2ccccc2)CC1` has an Activity (Mus musculus [8]) of 0, an inhibition in vivo at 100 mg/kg (Mus musculus [13]) of less than 30% and an inhibition in vivo at 100 mg/kg (Mus musculus [14]) of less than 30%. For the same compound, the inhibition in vivo at 100 mg/kg (Mus musculus [5]) was less than 30%.

`CCCN1CCN(C2=Nc3ccccc3CC=C2c2ccc(F)cc2)CC1.O=C(O)/C=C/C(=O)O` was tested, and the inhibition in vivo at 1 mg/kg (Canis familiaris) was 100%, the Control (Mus musculus [15]) was 166% and the Control (Mus musculus [16]) was 317%. For the same compound, the Control (Mus musculus [17]) was 328%, the Control (Mus musculus [18]) was 557% and the inhibition in vivo at 10 mg/kg (Mus musculus [19]) was 18.5%. It also gave an inhibition in vivo at 50 mg/kg (Mus musculus [20]) of 61.4%, an inhibition in vivo at 50 mg/kg (Mus musculus [21]) of 51% and an inhibition in vivo at 10 mg/kg (Mus musculus [22]) of less than 30%.

In the case of `CCCCN1CCN(C2=Nc3ccc(CC)cc3CC=C2c2ccccc2)CC1.O=C(O)/C=C/C(=O)O`, the Activity (Mus musculus [8]) is reported as 0, the Inhibition (Mus musculus [3]) is reported as less than 30% and the inhibition in vivo at 100 mg/kg (Mus musculus [9]) is reported as 31%. For the same compound, the inhibition in vivo at 100 mg/kg (Mus musculus [5]) was less than 30%.

Compound `Clc1ccc(C2=CCc3ccccc3N=C2N2CCN(Cc3ccccc3)CC2)cc1` has an inhibition in vivo at 50 mg/kg (Mus musculus [6]) of 31% and an inhibition in vivo at 50 mg/kg (Mus musculus [10]) of less than 30%.

`Clc1ccc(C2=CCc3ccccc3N=C2N2CCCCC2)cc1` was tested, and the Activity (Mus musculus [8]) was 0, the inhibition in vivo at 50 mg/kg (Mus musculus [10]) was less than 30% and the inhibition in vivo at 50 mg/kg (Mus musculus [12]) was less than 30%. It also gave an inhibition in vivo at 100 mg/kg (Mus musculus [5]) of less than 30%.
